Screens as filed in PubChem.
MEKK3 PB1 HTS = raises or lowers MEK5 binding to the human MEKK3 PB1 domain. AID 1529. Q99759. bead-based flow cytometry, Alexa488-MEK5 binding to MEKK3; actives lie on both sides; 0 = blocked by unlabeled MEK5, 100 = vehicle. 290,000 compounds, 1.4% hits. binding response (% of control), % at 10 µM;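 active means binding response more than 3 SD above or below the average of its plate-row segment, actives on both sides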;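 further: Alexa488 bead fluorescence after subtracting the streptavidin-only scavenger bead signal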
Target sequence (Q99759 whole entry, looked up, the tested form may be a part): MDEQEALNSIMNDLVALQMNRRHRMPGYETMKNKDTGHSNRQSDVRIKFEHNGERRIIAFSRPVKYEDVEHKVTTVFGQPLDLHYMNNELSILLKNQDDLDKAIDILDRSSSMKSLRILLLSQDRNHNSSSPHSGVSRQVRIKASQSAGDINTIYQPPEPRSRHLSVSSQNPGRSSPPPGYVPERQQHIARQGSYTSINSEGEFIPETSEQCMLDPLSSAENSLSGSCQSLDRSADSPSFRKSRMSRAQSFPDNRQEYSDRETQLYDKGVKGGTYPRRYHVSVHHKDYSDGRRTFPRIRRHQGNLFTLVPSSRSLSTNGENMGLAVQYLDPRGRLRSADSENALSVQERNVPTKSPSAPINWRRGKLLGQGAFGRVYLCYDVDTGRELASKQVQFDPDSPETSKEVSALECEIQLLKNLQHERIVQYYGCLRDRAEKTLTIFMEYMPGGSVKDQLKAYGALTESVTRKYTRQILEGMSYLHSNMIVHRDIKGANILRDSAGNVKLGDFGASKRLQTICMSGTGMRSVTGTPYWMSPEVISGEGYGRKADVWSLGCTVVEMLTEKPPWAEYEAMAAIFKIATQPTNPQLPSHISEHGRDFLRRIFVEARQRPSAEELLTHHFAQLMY
T cruzi inh = blocks replication of Trypanosoma cruzi. T. cruzi beta-gal in NIH3T3, luminescence, 90 h. inhibition, % (test concentration not listed). 300,000 compounds, 1.4% hits. AID 1885;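 active means mean inhibition across valid replicates above about 55%, limit read from the data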;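 further: signal also drops with host cell toxicity which is not excluded here; 0% = plate median of DMSO wells and 100% = zero luminescence signal; higher percent means less beta-gal luminescence so fewer parasites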
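Material: NIH/3T3 host cells with β-galactosidase reporter T. cruzi; Input: 5,000 host fibroblasts per well; Medium: DMEM, 2% fetal bovine serum; Compound: 50 nL DMSO compound solution per well; Schedule: 3 h host attachment, then at least 90 h co-culture; Detection: luminescent β-galactosidase signal after 60 min lysis.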
NS3 helicase inh = blocks Hepatitis C virus NS3 helicase unwinding; inhibition, % at 10.9 µM; NS3 helicase DNA unwinding, Cy5 molecular beacon fluorescence; 290,000 compounds, 0.56% hits;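 active means inhibition above the mean of all tested compounds plus 3 SD, set per campaign, cut at about 35% in these data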;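 further: 0% = DMSO wells and 100% = thioflavine S control wells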
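System: Hepatitis C virus NS3 helicase domain fragment enzyme | Reagent: Annealed dual-labelled DNA beacon duplex, ATP-started | Compound dosing: 10.9 µM single point, 0.8% DMSO | Incubation: 1 h reaction at 25 °C, ATP-initiated | Technique: Cy5 fluorescence | Evaluation: Percent inhibition from t60/t0 fluorescence ratio | Benchmarks: Low DMSO, high thioflavine S at 110 µM | Replication: Singlicate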
MEKK2 mut-MEK5 = signal of MEK5 binding to mutant human MEKK2 PB1 domain | percent response, % at 10 µM | AID 1530 | bead flow cytometry, Alexa488-MEK5 binding to MEKK2 mutant | 290,000 compounds, 0.35% hits; in the data active means percent response above about 24%, passing the limit was not always enough
MEKK2wt PB1 HTS = raises or lowers MEK5 binding to wildtype human MEKK2 PB1 domain; bead flow cytometry, Alexa488-MEK5 binding to MEKK2 WT; actives lie on both sides; binding response (% of control), % at 10 µM; 290,000 compounds, 1.1% hits; AID 1531; in the data active means binding response below about 67% or above about 130%
FID counter = counter-screen for HCV NS3 helicase inhibitors: DNA intercalator displacement | DNA fluorescent intercalator displacement, fluorescence | inhibition, % at 7.9 µM | 290,000 compounds, 0.17% hits; in the data active means inhibition above about 37%;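 further: 0% = vehicle and 100% = reference compound; higher means more ethidium bromide displaced from hairpin DNA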
An asterisk follows results filed as active. The list is not random: actives were taken first. Their share in the collection is about 4.1%.

For O=C(OCn1ncc(Cl)c(Cl)c1=O)c1ccc(C(F)(F)F)cc1 the results were MEKK3 PB1 HTS 104, T cruzi inh 64*, NS3 helicase inh 2, MEKK2 mut-MEK5 1, MEKK2wt PB1 HTS 98 and FID counter -10.
Screening CC(=O)N1N=C(N)SC12CCCC2 returned MEKK3 PB1 HTS 89, T cruzi inh -11, NS3 helicase inh -3, MEKK2 mut-MEK5 -1, MEKK2wt PB1 HTS 97 and FID counter 1.
COc1ccccc1NC(=O)c1sc2nc(C)cc(C)c2c1N was read as T cruzi inh 4.
O=C(NCCc1ccccc1F)C1CCCN1S(=O)(=O)c1ccc2ccccc2c1 (configuration not stated) was read as MEKK3 PB1 HTS 105, T cruzi inh 75*, NS3 helicase inh -6, MEKK2 mut-MEK5 0, MEKK2wt PB1 HTS 101 and FID counter -36.
CN(c1ccc(OC(=O)CN2C(=O)NC3(CCCC3)C2=O)cc1)S(=O)(=O)c1ccccc1 was read as T cruzi inh -4.
`Cn1cc(CN2CCCC(CO)(Cc3ccccc3)C2)c2ccccc21` (configuration not stated) gave MEKK3 PB1 HTS 106, T cruzi inh 67*, NS3 helicase inh -12, MEKK2 mut-MEK5 14, MEKK2wt PB1 HTS 124 and FID counter 16.
O=C(COC(=O)CCc1c[nH]c2ccccc12)NC(c1ccccc1)c1ccccc1 was read as MEKK3 PB1 HTS 136*, T cruzi inh -2, NS3 helicase inh 10, MEKK2 mut-MEK5 0, MEKK2wt PB1 HTS 103 and FID counter -18.
Screening CC(C)(C)NC(=O)NC(=O)CN1CCN(Cc2ccccc2)CC1 returned MEKK3 PB1 HTS 57, T cruzi inh 2, NS3 helicase inh -4, MEKK2 mut-MEK5 -14, MEKK2wt PB1 HTS 69 and FID counter 0.
For CCN(CC(=O)NCc1ccc(Cl)cc1)C(=O)/C=C/c1ccc(Cl)c([N+](=O)[O-])c1 the results were MEKK3 PB1 HTS 107, T cruzi inh -1, NS3 helicase inh -15, MEKK2 mut-MEK5 5, MEKK2wt PB1 HTS 105 and FID counter -25.
Screening CC(C)OC(=O)c1c(NC(=O)Cn2cnc([N+](=O)[O-])n2)sc2c1CCCC2 returned MEKK3 PB1 HTS 116, T cruzi inh 105*, NS3 helicase inh 8, MEKK2 mut-MEK5 4, MEKK2wt PB1 HTS 117 and FID counter 5.
For N#Cc1c2ccc(OCC(=O)NCc3ccco3)cc2n2ccccc12 the results were MEKK3 PB1 HTS 110, T cruzi inh -1, NS3 helicase inh 15, MEKK2 mut-MEK5 10, MEKK2wt PB1 HTS 107 and FID counter -3.
`COc1cc(/C=C2/C(=O)NN(c3cccc(C)c3)C2=O)cc([N+](=O)[O-])c1O` gave MEKK3 PB1 HTS 102, T cruzi inh -4, NS3 helicase inh 20, MEKK2 mut-MEK5 -5, MEKK2wt PB1 HTS 93 and FID counter -16.
For Cc1ccc2c(c1)C1CN(C)CCC1N2C(=O)c1cccc(S(=O)(=O)N2CC(C)CC(C)C2)c1 (configuration not stated) the results were MEKK3 PB1 HTS 98, T cruzi inh 80*, NS3 helicase inh -48, MEKK2 mut-MEK5 2, MEKK2wt PB1 HTS 109 and FID counter 9.
For CCOC(=O)Cn1cc(/C=C/[N+](=O)[O-])c2ccccc21 the results were MEKK3 PB1 HTS 101, T cruzi inh -7, NS3 helicase inh 0, MEKK2 mut-MEK5 2, MEKK2wt PB1 HTS 97 and FID counter -12.
For CN1CCN(CC2(O)CCN(S(=O)(=O)c3ccc(Cl)cc3)CC2)CC1 the results were MEKK3 PB1 HTS 103, T cruzi inh 72*, NS3 helicase inh 11, MEKK2 mut-MEK5 -5, MEKK2wt PB1 HTS 99 and FID counter 6.
CCN(CC)CCOc1ccc2c(c1)C(=NO)c1cc(OCCN(CC)CC)ccc1-2 was read as MEKK3 PB1 HTS 100, T cruzi inh 49, NS3 helicase inh 28, MEKK2 mut-MEK5 3, MEKK2wt PB1 HTS 117 and FID counter 90*.
Screening CC(C)(C)c1ccc(NC(=O)COc2ccc(-n3ccnc3)cc2)cc1 returned MEKK3 PB1 HTS 105, T cruzi inh 59*, NS3 helicase inh 0, MEKK2 mut-MEK5 4, MEKK2wt PB1 HTS 106 and FID counter -11.
Screening COc1ccc(C2/C=C\CN(C(=O)c3ccc(C)cc3)[C@H](Cc3ccccc3)C(=O)N2Cc2ccc(F)cc2)cc1 (some centres not stated) returned MEKK3 PB1 HTS 96, T cruzi inh 50, MEKK2 mut-MEK5 -1 and MEKK2wt PB1 HTS 94.
For O=C(N/N=C/c1ccc(F)cc1)c1cc(-c2ccco2)nc2ccccc12 the results were T cruzi inh -13, NS3 helicase inh 39* and FID counter -13.
CCCS(=O)(=O)N1CCCC(C(=O)Nc2ccc3c(c2)CCC3)C1 (configuration not stated) was read as MEKK3 PB1 HTS 104, T cruzi inh 16, NS3 helicase inh 1, MEKK2 mut-MEK5 -3, MEKK2wt PB1 HTS 96 and FID counter -34.
Screening CCOC(=O)c1c(NC(=S)N2CCN(C)CC2)sc(C)c1-c1ccccc1 returned MEKK3 PB1 HTS 98, T cruzi inh 61*, NS3 helicase inh -41, MEKK2 mut-MEK5 2, MEKK2wt PB1 HTS 108 and FID counter 2.
For O=C(Nc1ccc(N2CCN(C(=O)c3ccc(Cl)cc3)CC2)cc1)c1ccc([N+](=O)[O-])o1 the results were MEKK3 PB1 HTS 105, T cruzi inh 93*, NS3 helicase inh 2, MEKK2 mut-MEK5 3, MEKK2wt PB1 HTS 102 and FID counter 1.
`Cn1c(=O)c2[nH]c(N3CCN(c4ccccn4)CC3)nc2n(C)c1=O` gave MEKK3 PB1 HTS 102, T cruzi inh -4, NS3 helicase inh 9, MEKK2 mut-MEK5 -5, MEKK2wt PB1 HTS 96 and FID counter 4.
`Cc1onc(-c2c(F)cccc2Cl)c1C(=O)ONC(=O)c1ccco1` gave MEKK3 PB1 HTS 93, T cruzi inh -12, NS3 helicase inh 6, MEKK2 mut-MEK5 -2, MEKK2wt PB1 HTS 95 and FID counter 0.
Screening OCCCNCc1ccc(N(c2ccccc2)c2ccccc2)cc1 returned MEKK3 PB1 HTS 105, T cruzi inh 18, NS3 helicase inh -55, MEKK2 mut-MEK5 33*, MEKK2wt PB1 HTS 141* and FID counter 15.
CC1(C)CC(N2CCCC2)=CC(=[N+]2CCCC2)C1 was read as MEKK3 PB1 HTS 92, T cruzi inh 67*, NS3 helicase inh -5, MEKK2 mut-MEK5 -2, MEKK2wt PB1 HTS 96 and FID counter 0.
